Activity calls are given as the source filed them.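 How the source made its calls, unless noted: active means inhibition at or above 50% relative to wild type and mutant plate controls; inactive means inhibition below 50%.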
Legend:
[1] = inhibitors of TNFa-induced NFkB p65 translocation, primary screen, imaging, HUVEC, MLSMR starter and 10KST1 sets (AID 438;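 active means inhibition above 20% together with a positive visual image hit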;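 further: compound added about 3h40 before a 20 min TNFalpha stimulation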;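 on inhibition: signal is the nuclear over cytoplasmic p65 intensity ratio per well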); settings: HUVEC TNFa-induced p65 nuclear translocation; cell count: measured here: nuclei count (cytotoxicity indicator), at 2.08 µM; inhibition: at 2 µM, stronger effect = higher value, 0% TNFa-plus-vehicle, 100% no-TNFa wells
[2] = endothelial E-selectin expression blockers – imaging, HUVEC, immunofluorescence, MLSMR starter and 10KST1 sets, primary screen (AID 487;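 active means visually confirmed hit in the image check and inhibition above 20%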;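 on inhibition: signal is fraction of cell area covered by stained E-selectin grains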;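 on nuclei count: 100% = median nuclei count of all wells on the same plate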); settings: HUVEC TNFalpha-induced E-selectin immunofluorescence imaging, at 2 µM; inhibition: stronger effect = higher value; nuclei count: measured here: cell number, toxicity
[3] = Primary imaging screen for DUSP6 inhibitors that restore phospho-Erk in transfected HeLa cells, chemical complementation (AID 609;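 active means compounds giving at least 50% inhibition in the cell-based MKP-3 phosphatase rescue imaging test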;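 on inhibition: phospho-Erk level distribution per well compared with pooled transfected vehicle control wells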); settings: HeLa MKP-3 transfected, phospho-Erk imaging KS statistic, at 10 µM, cells stimulated with TPA for 15 min
[4] = target: Dual specificity protein phosphatase 6 (Homo sapiens) (UniProt Q16828); assay: as above; settings: HeLa MKP-3 transfected, phospho-Erk imaging KS statistic; at 10 µM; stronger effect = higher value; cells stimulated with TPA for 15 min
Sequence of Dual specificity protein phosphatase 6 (Homo sapiens) (Q16828 whole entry, looked up): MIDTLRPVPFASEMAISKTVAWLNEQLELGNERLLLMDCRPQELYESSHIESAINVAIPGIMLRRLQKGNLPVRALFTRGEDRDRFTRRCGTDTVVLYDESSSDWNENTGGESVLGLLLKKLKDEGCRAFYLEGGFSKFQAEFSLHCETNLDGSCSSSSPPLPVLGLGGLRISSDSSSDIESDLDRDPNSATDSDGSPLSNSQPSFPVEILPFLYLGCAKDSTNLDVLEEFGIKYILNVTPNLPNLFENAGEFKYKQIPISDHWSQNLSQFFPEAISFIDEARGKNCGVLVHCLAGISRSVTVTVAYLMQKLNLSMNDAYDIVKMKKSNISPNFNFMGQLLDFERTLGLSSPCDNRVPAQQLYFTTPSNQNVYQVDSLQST

[5] = target: Voltage-gated potassium channel subunit beta-2 (Rattus norvegicus) (UniProt P62483); assay: inhibitors of rat Kvbeta2 reductase activity – biochemical, NADPH fluorescence, primary screen (AID 622;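 active means fluorescence slope higher than the sample average by over 3 SD, cut at about -0.22 in these data, passing the limit was not always enough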;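 further: slope of raw intensity against log time taken from 70 to 1610 s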); settings: recombinant KvBeta, 4-cyanobenzaldehyde reduction, at 10 µM, stronger effect = higher value
Sequence of Voltage-gated potassium channel subunit beta-2 (Rattus norvegicus) (P62483 whole entry, looked up): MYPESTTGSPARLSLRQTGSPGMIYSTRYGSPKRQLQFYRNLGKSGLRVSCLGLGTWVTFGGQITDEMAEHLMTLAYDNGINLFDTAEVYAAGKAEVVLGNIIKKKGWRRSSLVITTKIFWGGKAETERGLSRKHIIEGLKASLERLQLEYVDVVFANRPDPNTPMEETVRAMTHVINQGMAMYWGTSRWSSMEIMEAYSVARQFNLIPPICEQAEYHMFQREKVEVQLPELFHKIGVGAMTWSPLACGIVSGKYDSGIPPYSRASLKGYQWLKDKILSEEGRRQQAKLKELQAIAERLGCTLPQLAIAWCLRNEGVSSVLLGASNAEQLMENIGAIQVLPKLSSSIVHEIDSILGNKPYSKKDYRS

[6] = target: Voltage-gated potassium channel subunit beta-2 (Rattus norvegicus) (UniProt P62483); assay: enhancers of rat Kvbeta2 NADPH turnover – biochemical, NADPH fluorescence, primary screen (AID 623;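 active means NADPH fluorescence slope more negative than the mean of all samples by about 3 SD, 99.7% confidence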;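 further: fluorescence intensity change per second fitted from 20 to 320 s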); settings: Recombinant KvBeta, NADPH fluorescence decrease slope, 10 min; at 10 µM; stronger effect = lower value
[7] = target: Muscarinic acetylcholine receptor M4 (Homo sapiens) (UniProt P08173); assay: M4-linked GIRK flux change, two-sided – cell-based, HEK293 M4/GIRK, thallium flux, BTC-AM, M4 allosteric agonist project, primary screen (AID 625;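 active means fluorescence slope after compound addition differing from the mean of all tested samples at 99.7% confidence, mostly higher but some lower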;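 further: thallium influx through GIRK channels coupled to M4 in HEK293 cells with BTC-AM dye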); settings: at 10 µM, actives lie on both sides
Sequence of Muscarinic acetylcholine receptor M4 (Homo sapiens) (P08173 whole entry, looked up): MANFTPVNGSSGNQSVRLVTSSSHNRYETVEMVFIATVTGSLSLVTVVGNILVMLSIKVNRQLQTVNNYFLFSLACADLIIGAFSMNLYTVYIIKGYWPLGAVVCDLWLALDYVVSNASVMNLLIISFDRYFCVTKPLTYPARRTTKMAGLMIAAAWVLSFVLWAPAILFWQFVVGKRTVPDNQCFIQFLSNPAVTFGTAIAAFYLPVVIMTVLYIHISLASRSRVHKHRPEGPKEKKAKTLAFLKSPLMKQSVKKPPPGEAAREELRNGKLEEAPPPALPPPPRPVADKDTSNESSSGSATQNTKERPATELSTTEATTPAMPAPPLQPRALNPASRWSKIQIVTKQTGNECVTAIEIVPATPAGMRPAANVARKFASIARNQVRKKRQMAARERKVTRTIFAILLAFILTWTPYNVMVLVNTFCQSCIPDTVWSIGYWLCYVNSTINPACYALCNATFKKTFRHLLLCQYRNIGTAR
Summary of the method: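 Assay system: HEK293 cells with M4 receptor and GIRK channels / Controls: carbachol and DMSO controls / Schedule: 1 h dye loading, 2 min kinetic read / Technique: kinetic fluorescence with BTC-AM dye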

[8] = inhibitors of larval lipid processing in zebrafish, primary screen, whole organism, PED6 fluorescence, gall bladder and intestine (AID 686;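 active means a full or partial loss of lipid-probe fluorescence in the fish gall bladder, intestine or both, judged by eye; inactive means no fluorescence loss, or compound toxic to the fish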;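 further: larvae 5 to 7 days old with five fish per well; signal comes from phospholipase A2 cleavage of quenched PED6 carried via bile; overnight exposure to compound and PED6 before scoring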); settings: Zebrafish larvae PED6 lipid processing, fluorescence scoring; screened at 20 µM (by protocol)
Summary of the method: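 Doses: 20 µM single dose. Test system: live zebrafish larvae aged 5-7 days, whole organism. Quantity: five larvae per well. Measured by: By-eye fluorescence microscopy. Reagent: ingested quenched lipid PED6 at 100 nM. Read-out: visual per-well fluorescence inhibition score. Times: overnight exposure of larvae to compound plus PED6.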

[9] = loss of swimming-algae plug formation – whole organism, Chlamydomonas reinhardtii, WT vs cilia-less mutant, absorbance, 96-well, primary screen (AID 463189); settings: Chlamydomonas reinhardtii gravitaxis, OD600 absorbance, 2 days; at 10 µM; stronger effect = higher value;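 further: 0% = wild type cc124 cells in DMSO and 100% = ciliumless bld1 mutant cells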
[10] = measured here: cell density z-score
[11] = measured here: nuclear c-Myc green intensity z-score
[12] = measured here: nuclear pErk red intensity z-score, stronger effect = higher value

Compound | cell count [1] | inhibition [1] | inhibition [2] | nuclei count [2] [%] | z-score [3, 10] | z-score [3, 11] | z-score [3, 12] | inhibition [4] | fluorescence slope [5] | NADPH fluorescence slope [6] | fluorescence slope [7] | outcome [8] | inhibition [9]
O=C(CC(c1ccc(F)cc1)c1ccco1)N1CCCC1 (stereo unspecified) | 494 | -4% (inactive) | -36.9% (inactive) | 182 | -0.749 | 0.895 | -0.708 | 9.91% (inactive) | -0.404 (inactive) | -1.7e-05 (inactive) | 0.00541 (inactive) | inactive | -1.73% (inactive)
Cc1cc(C)n(CC2CC(=O)N(c3cc(Cl)cc(Cl)c3)C2=O)n1 (stereo unspecified) | 656 | 50.4% (active) | -80.7% (inactive) | 103 | -0.905 | 0.888 | -1.76 | -9.53% (inactive) | -0.548 (inactive) | -7.9e-05 (inactive) | 0.00628 (inactive) | inactive | 10.7% (inactive)
COC(=O)c1ccc(CN(C(C)=O)c2ccccc2)o1 | 547 | 0.8% (inactive) | -113% (inactive) | 141 | 0.183 | -0.22 | -0.676 | 15.4% (inactive) | -0.471 (inactive) | -9.4e-05 (inactive) | 0.00509 (inactive) | inactive | 34.2% (inactive)
CCCCOC(=O)c1ccc(NC(=O)CSc2nncn2C)cc1 | 507 | -8.4% (inactive) | -82.5% (inactive) | 168 | -0.268 | -0.273 | 0.565 | -0.624% (inactive) | -0.456 (inactive) | -6.8e-05 (inactive) | 0.00538 (inactive) | inactive | 5.5% (inactive)
CN(C)c1nc(OCCNC(=O)Nc2ccccc2)nc(N(C)C)n1 | 519 | -7.6% (inactive) | -47.8% (inactive) | 104 | 0.724 | -0.537 | -0.187 | 5.42% (inactive) | -0.522 (inactive) | 5.3e-05 (inactive) | 0.00455 (inactive) | inactive | 36.3% (inactive)
CCn1c(SCC(=O)Nc2ccccc2C(=O)OC)nnc1-c1ccc(N)cc1 | 653 | 2.4% (inactive) | 7.2% (inactive) | 176 | 0.614 | 0.0177 | -0.913 | 22.1% (inactive) | -0.46 (inactive) | -4.1e-05 (inactive) | 0.00557 (inactive) | inactive | 19.8% (inactive)
COc1ccc(/C(O)=C2/C(=O)C(=O)N(c3nc(C)c(C)s3)C2c2ccco2)cc1 (stereo unspecified) | 611 | -12.5% (inactive) | -52.8% (inactive) | 196 | 1.1 | -0.551 | 1.3 | 12.7% (inactive) | -0.446 (inactive) | -5.8e-05 (inactive) | 0.00557 (inactive) | inactive | 0.492% (inactive)
C/C(NC(=O)c1ccccc1F)=C1\C(=O)C[C@@H]2[C@H]1C2(C)C | 697 | -13.5% (inactive) | -170% (inactive) | 187 | -0.142 | 0.763 | -0.13 | -2.47% (inactive) | -0.483 (inactive) | -0.000131 (inactive) | 0.00606 (inactive) | inactive | 24.1% (inactive)
CC(C(=O)N(C)C)N(C#N)c1nc(N(C)C)nc(N(C)C)n1 (stereo unspecified) | 606 | 7.4% (inactive) | 7.8% (inactive) | 80.9 | -1.86 | 1.62 | 0.8 | 7.21% (inactive) | -0.506 (inactive) | -5.1e-05 (inactive) | 0.00543 (inactive) | inactive | 26.6% (inactive)
CC1(C(=O)CSc2n[nH]c(-c3ccccc3Cl)n2)CCC(=O)O1 (stereo unspecified) | 640 | -3.4% (inactive) | -44.5% (inactive) | 144 | 1.47 | -0.819 | -0.432 | -2.47% (inactive) | -0.482 (inactive) | -7.8e-05 (inactive) | 0.0054 (inactive) | inactive | 3.93% (inactive)
COC(=O)c1ccc(Cn2c(O)c(N=O)c3ccccc32)o1 | 485 | 2% (inactive) | -36.4% (inactive) | 122 | -2.02 | 0.422 | -1.72 | 7.42% (inactive) | -0.493 (inactive) | -7e-05 (inactive) | 0.00432 (inactive) | inactive | -9.22% (inactive)
CCCCSc1nnc2n(CCc3ccccc3)c(=O)c3c4c(sc3n12)COC(C)(C)C4 | 533 | -4.4% (inactive) | -25.9% (inactive) | 170 | 1.42 | -1.24 | 0.334 | 11.9% (inactive) | -0.334 (inactive) | -6.5e-06 (inactive) | 0.00807 (inactive) | inactive | 129% (active)
CCCC(C)n1[nH]c(=O)cc1N (stereo unspecified) | 395 | -2.2% (inactive) | -101% (inactive) | 137 | 1.2 | -1.78 | -0.211 | 30.7% (inactive) | -0.46 (inactive) | -0.000101 (inactive) | 0.00418 (inactive) | inactive | 27.7% (inactive)
CCCn1c(SCC(N)=O)nc2c(c1=O)C1(CCCC1)Cc1ccccc1-2 | 555 | -8% (inactive) | 20.3% (inactive) | 170 | 0.28 | 0.545 | 0.00156 | 1.98% (inactive) | -0.386 (inactive) | -5.2e-05 (inactive) | 0.00485 (inactive) | inactive | -1.68% (inactive)
CC(C)OCCCn1c(=N)c(C(N)=S)cc2c(=O)n3ccccc3nc21 | 619 | -7.9% (inactive) | -3% (inactive) | 149 | 1.16 | -1.47 | -1.15 | 17.7% (inactive) | -0.454 (inactive) | -4.1e-05 (inactive) | 0.00453 (inactive) | inactive | 22.8% (inactive)
COCc1[nH]nc2c1C(c1ccc(OC)cc1)C(C#N)=C(N)O2 (stereo unspecified) | 664 | -8.1% (inactive) | 0.4% (inactive) | 142 | -1.64 | 0.0391 | -2.4 | -4.27% (inactive) | -0.477 (inactive) | -6e-05 (inactive) | 0.006 (inactive) | inactive | 0.628% (inactive)
CN(C)C(=O)COn1c(SCC(=O)N(C)C)nc2ccccc2c1=O | 739 | 2% (inactive) | -47.5% (inactive) | 191 | -0.833 | -0.176 | 1.1 | 0.671% (inactive) | -0.428 (inactive) | -3.4e-05 (inactive) | 0.00719 (inactive) | inactive | 0.936% (inactive)
CCOC(=O)c1[nH]c2ccc(OC)cc2c1NC(=O)CCN1CCc2ccccc2C1 | 515 | -5.3% (inactive) | -124% (inactive) | 136 | -0.0545 | -2.02 | 1.46 | 3.42% (inactive) | -0.323 (inactive) | -3.8e-05 (inactive) | 0.00491 (inactive) | inactive | -5.17% (inactive)
COc1ccc(OC)c(NS(=O)(=O)c2ccc(N3CCCC3=O)cc2)c1 | 645 | 24% (active) | -344% (inactive) | 139 | 1.32 | -0.903 | -0.414 | -3.97% (inactive) | -0.465 (inactive) | -0.000177 (inactive) | 0.00599 (inactive) | inactive | 14% (inactive)
CCOC(=O)c1[nH]c2ccccc2c1N=C(C)N(CC)CC | 643 | -7% (inactive) | -113% (inactive) | 160 | -1.18 | 2.66 | 0.345 | 11.9% (inactive) | -0.521 (inactive) | -3.5e-05 (inactive) | 0.00643 (inactive) | inactive | -5.79% (inactive)
CCC(=O)Nc1nc2ccccc2n1CCN(C)C | 551 | 4.1% (inactive) | -371% (inactive) | 131 | 0.711 | 0.524 | -0.675 | -1.98% (inactive) | -0.436 (inactive) | -1.7e-05 (inactive) | 0.00568 (inactive) | inactive | -5.07% (inactive)
COC(=O)c1cc(Br)c(=O)n(-c2cc(C)on2)c1 | 650 | -3.9% (inactive) | 23.3% (inactive) | 115 | -0.164 | -1.68 | 0.836 | -2.91% (inactive) | -0.438 (inactive) | -1.4e-05 (inactive) | 0.00456 (inactive) | inactive | 8.55% (inactive)
Cc1cc(C)c(S(=O)(=O)O)c(C)n1 | 533 | -13.8% (inactive) | 6.7% (inactive) | 203 | -0.302 | 0.575 | 0.985 | -5.95% (inactive) | -0.393 (inactive) | -4.7e-05 (inactive) | 0.00523 (inactive) | inactive | -7.08% (inactive)
CCOC(=O)COn1c(=O)c(-c2ccc(OC)c(OC)c2)[n+]([O-])c2ccccc21 | 542 | -6% (inactive) | -40.6% (inactive) | 142 | 0.722 | -0.529 | 0.673 | -1.98% (inactive) | -0.33 (inactive) | -7.7e-06 (inactive) | 0.00588 (inactive) | inactive | 37.5% (inactive)
COC(=O)C(NC(=O)c1ccccc1)(Nc1nccs1)C(F)(F)F (stereo unspecified) | 677 | -5.5% (inactive) | -7.4% (inactive) | 159 | 1.36 | -0.846 | 0.224 | 22.1% (inactive) | -0.474 (inactive) | -2.6e-05 (inactive) | 0.00463 (inactive) | inactive | -5.27% (inactive)
CCCOc1cccc(C2/C(=C(/O)c3ccc(F)cc3)C(=O)C(=O)N2CCN(C)C)c1 (stereo unspecified) | 676 | -13.2% (inactive) | -51.1% (inactive) | 132 | 0.0201 | -1.18 | -0.732 | -2.91% (inactive) | -0.478 (inactive) | -2.8e-05 (inactive) | 0.00611 (inactive) | inactive | 12.9% (inactive)
COc1ccc(C2NC3=C(CCC3)C3(C#N)C(OC)(OC)N=C(N)C23C#N)cc1 (stereo unspecified) | 535 | -13.1% (inactive) | -35.8% (inactive) | 134 | -0.336 | 0.913 | 0.179 | 1.42% (inactive) | -0.438 (inactive) | -3.3e-05 (inactive) | 0.0052 (inactive) | inactive | 30.4% (inactive)
